Converted amounts (≈) assume the structure as drawn.
How the values were obtained:
[1] = Hemolytic activity in human erythrocytes at 100 ug/mL after 48 hrs relative to 0.2% saponin; assay type: ADME, cell-based, Erythrocyte; details: read-out: Activity
In short: (§1)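 Uninfected normal erythrocytes at 2% hematocrit incubated 48 h with compound dilutions in duplicate plates. Cells pelleted at 200g for 3 min, and hemoglobin in the supernatant read by absorbance at 405 nm. Percent hemolysis calculated against 0.2% saponin.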

[2] = tested on: Plasmodium falciparum; assay: Antiparasitic activity against Plasmodium falciparum 3D7 after 48 hrs; assay type: functional, organism-based; details: 3D7, 48 h
In short: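 P. falciparum 3D7 cultures diluted with fresh medium and erythrocytes to 2% parasitemia, 2% hematocrit. Serial compound dilutions added and plates held 48 h at 37 °C. Viability read as parasite lactate dehydrogenase activity, relative to solvent controls with 0.5% DMSO.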

[3] = Effect on erythrocyte shape in human erythrocytes assessed as stomatocytes at 100 ug/mL after 48 hrs; assay type: ADME, cell-based
In short: (§2)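 Fresh erythrocytes at 2% hematocrit incubated 48 h in parasite culture medium alone or with compound. Suspensions then wet-mounted under coverslips and examined at once by phase-contrast microscopy with a 100× oil objective; Giemsa-stained thin smears were also examined. Percent stomatocytes, echinocytes and knizocytes scored using shape definitions of Lim et al.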

[4] = Effect on erythrocyte shape in human erythrocytes assessed as stomatocytes at 50 ug/mL after 48 hrs; assay type: ADME, cell-based; in short: as §2
[5] = Hemolytic activity in human erythrocytes at 200 ug/mL after 48 hrs relative to 0.2% saponin; assay type: ADME, cell-based, Erythrocyte; details: read-out: Activity; in short: as §1
[6] = Effect on erythrocyte shape in human erythrocytes assessed as echinocytes at 100 ug/mL after 48 hrs; assay type: ADME, cell-based; in short: as §2
[7] = Effect on erythrocyte shape in human erythrocytes assessed as echinocytes at 50 ug/mL after 48 hrs; assay type: ADME, cell-based; in short: as §2
[8] = Effect on erythrocyte shape in human erythrocytes assessed as […] and stomatocytes at 100 ug/mL after 48 hrs; assay type: ADME, cell-based; in short: as §2

Q: Which results are given for `CC1(C)CCC[C@@]2(C)[C@H]1CC[C@@]1(O)C/C(=C\CO)CC[C@@H]12`?
A: hemolysis at 48 h, 100 ug/mL [1]: 2%; IC50 [2]: 10.6 µg/mL (≈ 36.2 µM); Activity [3]: 64%; Activity [4]: 5%; hemolysis at 48 h, 200 ug/mL [5]: 102%; Activity [6]: 0%; Activity [7]: 1%

Q: Which hemolysis at 48 h, 100 ug/mL [1] does the source give for `CCOC(=O)/C=C1\CC[C@H]2[C@@](O)(CC[C@H]3C(C)(C)CCC[C@@]32C)C1` here?
A: Its hemolysis at 48 h, 100 ug/mL is 3%.

Q: And the IC50 [2]?
A: Its IC50 is 5.7 µg/mL (≈ 17 µM).

Q: And the Activity [3]?
A: The Activity was 8%.

Q: And the Activity [4]?
A: Its Activity is 2%.

Q: What about the hemolysis at 48 h, 200 ug/mL [5] of the same molecule?
A: The hemolysis at 48 h, 200 ug/mL was 17%.

Q: What about the Activity [6] of the same molecule?
A: Its Activity is 0%.

Q: What about the Activity [7] of the same molecule?
A: The Activity was 2%.

Q: With `C=C[C@@]1(C)CCC2[C@@](O)(CC[C@H]3C(C)(C)[C@@H](O)CC[C@]23C)C1` (stereo partly specified) as the molecule, how does the IC50 [2] read?
A: The IC50 was 7 µg/mL (≈ 22.8 µM).

Q: Which IC50 [2] does the source give for `C=C[C@@]1(C)CCC2=C(CC[C@H]3C(C)(C)[C@@H](O)CC[C@]23C)C1` here?
A: The IC50 was 7 µg/mL (≈ 24.3 µM).

Q: Which IC50 [2] does the source give for `C=C[C@@]1(C)CCC2=C(C1)C(=O)C[C@H]1C(C)(CO)[C@@H](O)CC[C@]21C` (stereo partly specified) here?
A: The IC50 was 7 µg/mL (≈ 22 µM).

Q: For `CCOC(=O)/C=C1/CC[C@H]2[C@@](O)(CC[C@H]3C(C)(C)CCC[C@@]32C)C1`, which hemolysis at 48 h, 100 ug/mL [1] is on record?
A: The hemolysis at 48 h, 100 ug/mL was 9%.

Q: What about the IC50 [2] of the same molecule?
A: The IC50 was 3.9 µg/mL (≈ 11.7 µM).

Q: And the Activity [8]?
A: The Activity was 17%.

Q: And the Activity [4]?
A: The Activity was 11%.

Q: What about the hemolysis at 48 h, 200 ug/mL [5] of the same molecule?
A: The hemolysis at 48 h, 200 ug/mL was 34%.

Q: And the Activity [6]?
A: Its Activity is 0%.

Q: And the Activity [7]?
A: Its Activity is 0%.

Q: With `CCO[C@@]12CC[C@H]3[C@@](CC[C@H]4C(C)(C)CCC[C@@]43C)(C1)OC(=O)C2` as the molecule, how does the hemolysis at 48 h, 100 ug/mL [1] read?
A: Its hemolysis at 48 h, 100 ug/mL is 0%.

Q: What about the IC50 [2] of the same molecule?
A: The IC50 was 19.6 µg/mL (≈ 58.6 µM).

Q: What about the Activity [3] of the same molecule?
A: The Activity was 0%.

Q: And the Activity [4]?
A: Its Activity is 1%.

Q: What about the hemolysis at 48 h, 200 ug/mL [5] of the same molecule?
A: The hemolysis at 48 h, 200 ug/mL was 0%.

Q: And the Activity [6]?
A: The Activity was 9%.

Q: And the Activity [7]?
A: Its Activity is 2%.

Q: Which hemolysis at 48 h, 100 ug/mL [1] does the source give for `CC1(C)CCC[C@@]2(C)[C@H]1CC[C@@]1(O)CC(CCO)CC[C@@H]12` (stereo partly specified) here?
A: Its hemolysis at 48 h, 100 ug/mL is 0%.

Q: And the IC50 [2]?
A: Its IC50 is 13.3 µg/mL (≈ 45.2 µM).

Q: And the Activity [3]?
A: The Activity was 3%.

Q: What about the Activity [4] of the same molecule?
A: Its Activity is 1%.

Q: And the hemolysis at 48 h, 200 ug/mL [5]?
A: Its hemolysis at 48 h, 200 ug/mL is 5%.

Q: And the Activity [6]?
A: The Activity was 2%.

Q: What about the Activity [7] of the same molecule?
A: The Activity was 3%.

Q: For `C=C[C@]1(C)C=C2CC[C@H]3C(C)(CO)[C@@H](O)CC[C@]3(C)[C@H]2CC1` (stereo partly specified), which IC50 [2] is on record?
A: The IC50 was 7 µg/mL (≈ 23 µM).

Q: With `C=C[C@@]1(O)CC[C@H]2[C@@](O)(CC[C@H]3C(C)(C)CCC[C@@]32C)C1` as the molecule, how does the hemolysis at 48 h, 100 ug/mL [1] read?
A: The hemolysis at 48 h, 100 ug/mL was 0.6%.

Q: What about the IC50 [2] of the same molecule?
A: Its IC50 is 10.7 µg/mL (≈ 36.6 µM).

Q: And the Activity [3]?
A: Its Activity is 1%.

Q: What about the Activity [4] of the same molecule?
A: The Activity was 1%.

Q: And the hemolysis at 48 h, 200 ug/mL [5]?
A: The hemolysis at 48 h, 200 ug/mL was 0.2%.

Q: And the Activity [6]?
A: The Activity was 2%.

Q: What about the Activity [7] of the same molecule?
A: Its Activity is 3%.

Source: ChEMBL document CHEMBL1141246, “Transformations of manool. tri- and tetracyclic norditerpenoids with in vitro activity against Plasmodium falciparum” (J Nat Prod, 2007)
